Measurements taken from paper PMC4040673 (Cell Death & Disease, 2014).
Values belong to the compound of their own block, whether it stands above or below them.

Assays:
[1] = test system: isolated mitochondria from HT-22 cells; test: CCCP-induced depolarization / MPT pore opening in isolated HT-22 mitochondria; type: cell-based, mouse; details: 50 μM CCCP
Summary of the method: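 Then treated with 50 μM CCCP protonophore. Δψm followed with 20 nM DiOC6(3) on a fluorescence plate reader. Measurements in triplicate, representative of at least three independent experiments.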

HT-22 cells [2] = test: Intracellular Ca2+; type: cell-based, mouse; details: glutamate 12 h, Fluo-4; n = 8
Summary of the method: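 Transfected HT-22 cells seeded in 96-well plates and grown 24 h, then treated with 2 mM glutamate for 12 h. Fluo-4 AM (5 μM) added to the medium for 30 min. After washing, fluorescence read on a plate reader at excitation 485 nm and emission 520 nm.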

tAIF = test: SPR binding of peptides to tAIF; parameters: species or system mouse; details: direct binding to immobilized protein, applied concentration range
CypA [3] = biological target: CypA (Homo sapiens, UniProt P62937); test: SPR direct binding to immobilized CypA
Sequence of CypA (Homo sapiens, UniProt P62937) (P62937 whole entry): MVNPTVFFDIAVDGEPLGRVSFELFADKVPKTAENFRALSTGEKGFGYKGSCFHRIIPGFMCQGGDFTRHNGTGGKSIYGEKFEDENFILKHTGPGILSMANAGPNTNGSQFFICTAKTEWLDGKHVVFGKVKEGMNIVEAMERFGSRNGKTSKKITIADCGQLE

AIF = type: cell-based, mouse; details: peptide 50 μM or siRNA transfected; glutamate 2 mM, 12 h
Summary of the method: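 HT-22 cells carried siRNA (Lipofectamine-2000) or 50 μM peptide (cationic lipid protein-transfection reagent) and were seeded on chamber slides. Exposed to 2 mM glutamate for 12–14 h. Fixed in 4% paraformaldehyde, permeabilised with 0.04% Triton X, and immunostained for AIF with Alexa 568/488 secondaries and DAPI. Imaged by confocal laser scanning with a 63× 1.4-NA oil objective.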

HT-22 cells [4] = test: Real-time impedance; type: cell-based, mouse; details: siRNA transfected; glutamate 2 mM, ~15 h, n=8
CypA [5] = test: siRNA knockdown of CypA; type: cell-based, mouse; details: HT-22, RT-PCR and immunoblotting
Summary of the method: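 HT-22 cells transfected with scrambled or mouse CypA siRNA (Lipofectamine-2000). One-step RT-PCR on total RNA, GAPDH as reference: cDNA step 60 °C 30 min, 95 °C 2 min, then 30 cycles of 95 °C 30 s, 57 °C 1 min, 70 °C 2 min. Lysates run on SDS-PAGE and blotted to PVDF. Primary antibody overnight at 4 °C, HRP secondary 1:2500, chemiluminescence; tubulin or actin as loading control.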

HT-22 cells [6] = test: Annexin-V-FITC/PI flow cytometry in glutamate-treated HT-22 cells; type: cell-based, mouse; details: siRNA transfected; glutamate 2 mM
Summary of the method: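 HT-22 cells grown at 37 °C, 5% CO2 in DMEM with 10% heat-inactivated calf serum. Transfected with scrambled or mouse CypA siRNA (Lipofectamine-2000), then given 2 mM glutamate. Stained with Annexin-V-FITC/PI by kit and run on a FACScan: FITC excited at 488 nm, emission 530±40 nm; PI excited at 488 nm, emission 680±30 nm. Experiments repeated at least three times.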

HT-22 cells [7] = test: Cell viability of glutamate-treated HT-22 cells in medium without Ca2+; type: cell-based, mouse; details: glutamate 2 mM, 12–14 h, n=4
HT-22 cells [8] = test: Cell viability; type: cell-based, mouse; details: siRNA transfected (Lipofectamine-2000), glutamate 2 mM, 12 h
Summary of the method: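 HT-22 cells seeded at 10 000 cells/well in 96-well plates, in DMEM with 10% heat-inactivated calf serum at 37 °C. siRNA transfected with Lipofectamine-2000, then exposed to 2 mM glutamate for 12 h. MTT at 0.5 mg/ml for 1 h; absorbance read at 570 nm with 630 nm reference. Controls set to 100%. At least three repeats, n=8 per condition.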

Compound: N#CC(C#N)=NNc1cccc(Cl)c1 [CCCP, carbonyl cyanide m-chlorophenyl hydrazone]
loss of Δψm induced by CCCP [1]: strong loss of Δψm

Compound: N[C@@H](CCC(=O)O)C(=O)O [Glutamate]
intracellular Ca2+ concentration induced by glutamate (HT-22 cells [2]): dose-dependent increase

affinity to tAIF (in words) (tAIF): No affinity to tAIF was detected
affinity for CypA (in words) (CypA [3]): very weak affinity
fold lower affinity for CypA compared with AIF(370–394) (CypA [3]; ratio of KD values): 1000 fold
Compound: ILPEYLSNWTMEKVRREG [AIF(343–360)]

Compound: siCypA: mouse siRNA targeting CypA: siCypAFw 5′-CUGAAUGGCUGGAUGGCAA-3′ and siCypARev 5′-UUGCCAUCCAGCCAUUCAG-3′ (chemistry not given here)
glutamate-induced nuclear translocation of AIF (AIF): very weak nuclear AIF staining
protection against glutamate-induced cell death by siRNA, impedance (HT-22 cells [4]): full protection
CypA expression after siRNA (CypA [5]): significantly reduced
protection against glutamate-induced cell death by siRNA, Annexin-V/PI (HT-22 cells [6]): full protection
protective effect combined with depletion of extracellular Ca2+ (HT-22 cells [7]): additive protective effects to depletion of extracellular Ca^2+
protection against glutamate-induced cell death by siRNA, MTT (HT-22 cells [8]): full protection
